# Assay results published in ChEMBL document CHEMBL4145611, “Discovery of Marinoquinolines as Potent and Fast-Acting Plasmodium falciparum Inhibitors with in Vivo Activity” (J Med Chem, 2018).
# Assays:
# Plasmodium falciparum [1] = assay: Antiplasmodial activity against chloroquine-sensitive blood parasite forms of Plasmodium falciparum 3D7 infected in RBC by SYBR green assay; assay type: functional, organism-based; details: 3D7, Erythrocyte
# Method in brief: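 3D7 blood-stage cultures, sorbitol-synchronized twice beforehand, used at 5-10% parasitemia with >80% rings, diluted to 0.5% parasitemia and 2% hematocrit with graded compound (0.05% DMSO), triplicate; artesunate and chloroquine controls. SYBR green I lysis-buffer fluorescence at 485/535 nm; IC50 from curve fit relative to drug-free medium.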
# HepG2 = assay: Cytotoxicity against human HepG2 cells assessed as reduction in cell viability after 24 hrs by MTT assay; assay type: cell-based; details: HepG2, 24 h
# Method in brief: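 HepG2 cells in RPMI-1640 with 10% heat-inactivated serum, seeded 5×10^3 per well, allowed to adhere 18 h at 37 °C, then exposed to compound (400–6.2 µM) for 24 h at 37 °C, 5% CO2. MTT (5 mg/mL) for 3 h, formazan dissolved in DMSO, absorbance 570 nm with 630 nm background; viability as percent of untreated control.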
# [2] = Therapeutic index, ratio of EC50 for human HepG2 cells to IC50 for chloroquine-sensitive blood parasite forms of Plasmodium falciparum 3D7; assay type: toxicity; details: read-out: TI
# Plasmodium falciparum [3] = assay: Plasmodicidal activity against Plasmodium falciparum 3D7A infected in erythrocytes assessed as parasite survival at 10 times IC50 pre-incubated for 24 hrs followed by compound washout and measured after 24 hrs by […] incorporation assay (reference value: 100%); assay type: functional
# Plasmodium falciparum [4] = assay: Plasmodicidal activity against Plasmodium falciparum 3D7A infected in erythrocytes assessed as parasite survival at 10 times IC50 pre-incubated for 48 hrs followed by compound washout and measured after 24 hrs by […] incorporation assay (reference value: 100%); assay type: functional
Structure (SMILES),IC50 (Plasmodium falciparum [1]; read-out: IC50) [µM],IC50 (Plasmodium falciparum [1]; read-out: pIC50 (converted)) [µM],EC50 (HepG2) [µM],selectivity ratio [2],Survival (Plasmodium falciparum [3]) [%],Survival (Plasmodium falciparum [4]) [%]
CCc1nc2cc(OC)ccc2c2cc[nH]c12,> 10,,,,,
COc1cc(OC)cc(-c2nc3ccccc3c3cc[nH]c23)c1,4.9,,> 250,> 51,,
O=C1C(O)=C([C@H]2CC[C@H](c3ccc(Cl)cc3)CC2)C(=O)c2ccccc21 [ATOVAQUONE],,,,,68,40
COC(=O)c1ccc(-c2nc3cc(OC)ccc3c3cc[nH]c23)cc1,1.3,,> 250,> 192,,
COc1cc(OC)cc(-c2nc3cc(OC)ccc3c3cc[nH]c23)c1,1,1,> 250,> 250,,
COc1ccc2c(c1)nc(C)c1[nH]ccc12,10.5,,> 750,> 71,,
COc1ccc2c(c1)nc(-c1ccc([N+](=O)[O-])cc1)c1[nH]ccc12,1.9,,144,76,,
Brc1c[nH]c2c(-c3c[nH]c4ccccc34)nc3ccccc3c12,> 10,,,,,
CCc1nc2ccccc2c2cc[nH]c12,7.3,,151,21,,
CCc1nc(N)nc(N)c1-c1ccc(Cl)cc1 [PYRIMETHAMINE],,,,,55,11
C[C@H]1[C@H](OC(=O)CCC(=O)O)O[C@@H]2O[C@@]3(C)CC[C@H]4[C@H](C)CC[C@@H]1[C@@]24OO3 [ARTESUNATE],,,,,14,5
COc1ccc2c(c1)nc(C)c1[nH]cc(Br)c12,5.4,,> 250,> 46,,
Nc1ccc(-c2nc3ccccc3c3cc[nH]c23)cc1,7.7,,41,5,,
COc1cc(-c2nc3ccccc3c3cc[nH]c23)cc(OC)c1OC,9.2,,99,11,,
Cc1nc2ccccc2c2cc[nH]c12 [MARINOQUINOLINE A],> 10,,,,,
COc1ccc2c(c1)nc(-c1ccc(N)cc1)c1[nH]ccc12,1.3,,> 750,> 576,,
COc1ccc2c(c1)nc(-c1ccc(C(=O)O)cc1)c1[nH]ccc12,> 10,,,,,
O=[N+]([O-])c1ccc(-c2nc3ccccc3c3cc[nH]c23)cc1,> 10,,,,,
Brc1ccc2c(c1)nc(-c1c[nH]c3ccccc13)c1[nH]ccc12,7.9,,> 250,> 32,,
c1ccc(Cc2nc3ccccc3c3cc[nH]c23)cc1 [MARINOQUINOLINE C],> 10,,,,,
COc1ccc2c(c1)nc(Cc1ccccc1)c1[nH]ccc12,14.3,,478,33,,
Brc1ccc2[nH]cc(-c3nc4ccccc4c4cc[nH]c34)c2c1,12.3,12.3,93,8,,
c1ccc2c(c1)nc(-c1c[nH]c3ccccc13)c1[nH]ccc12 [MARINOQUINOLINE E],10.4,,> 750,> 72,,
O=C(O)c1ccc(-c2nc3ccccc3c3cc[nH]c23)cc1,12.1,,82,7,,
COc1ccc2c(c1)nc(-c1ccccc1)c1[nH]cc(Br)c12,2.1,,111,53,,

# Further lines, with some results ahead:
IC50 (Plasmodium falciparum [1]; read-out: IC50) [µM],IC50 (Plasmodium falciparum [1]; read-out: pIC50 (converted)) [µM],Structure (SMILES),EC50 (HepG2) [µM],selectivity ratio [2],Survival (Plasmodium falciparum [3]) [%],Survival (Plasmodium falciparum [4]) [%]
6.7,,COc1ccc(-c2nc3ccccc3c3cc[nH]c23)cc1,> 250,> 37,,
6.2,,Brc1ccc2c(-c3nc4ccccc4c4cc[nH]c34)c[nH]c2c1,42,7,,
0.4,,COc1ccc2c(c1)nc(-c1ccc(N(C)C)cc1)c1[nH]ccc12,20,50,,
9.9,,c1ccc(-c2nc3ccccc3c3cc[nH]c23)cc1,> 750,> 75,,
5.8,,CN(C)c1ccc(-c2nc3ccccc3c3cc[nH]c23)cc1,> 600,> 104,,
> 10,,Brc1ccc(-c2nc3ccccc3c3cc[nH]c23)cc1,,,,
2.4,,COc1ccc2c(c1)nc(-c1ccccc1)c1[nH]ccc12,60,25,,
4.8,,c1ccc2[nH]c(-c3nc4ccccc4c4cc[nH]c34)cc2c1,746,155,,
4,3.98,COC(=O)c1ccc(-c2nc3ccccc3c3cc[nH]c23)cc1,> 250,> 63,,
10.5,,Clc1ccc(-c2nc3ccccc3c3cc[nH]c23)cc1,> 250,> 24,,
0.061,0.0617,COc1ccc2c(c1)nc(-c1c[nH]c3ccccc13)c1[nH]ccc12,20,328,,
4.1,,CC(C)Cc1nc2ccccc2c2cc[nH]c12,> 250,> 61,,
> 10,> 10,COc1ccc2c(c1)nc(-c1ccc(NC(C)=O)cc1)c1[nH]ccc12,,,,
